Most compounds without a hit are left out; they make up all but 3.1% or so of the library.
miR122 inh: inhibitors of miR-122 in Huh7 cells; Huh7 miR-122 Renilla luciferase sensor, 48 h; neutral wells = 0, positive control = 100; activation (reporter increase), % at 12.5 µM; hit rate 0.3% among 340,000; AID 602342;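 active = mean replicate activation score at least 90 and every replicate individually at or above 90; inconclusive = only one of the two criteria met; inactive = neither criterion met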;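 note: higher luciferase means less miR-122 activity so hits act as miR-122 inhibitors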
rRNA inh HTS: inhibitors of bacterial rRNA selective over humanized ribosomes. E. coli WT GFP vs humanized-ribosome RFP mutants, fluorescence, 24 h; stronger effect = lower value; DMSO median 0, no signal -100. GFP signal change (wild-type ribosome), % (test concentration not listed). hit rate 1.6% among 350,000. AID 720706;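 active = significant combined selectivity score with lowered wild-type GFP, culture density cut under 30%, mutant RFP and density less affected; inactive = any of these conditions unmet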
Cneo AK release: Cryptococcus neoformans lysis via adenylate kinase release | C. neoformans lysis, adenylate kinase release luminescence, 4 h; normalised: neutral wells 0, clomiphene wells 100 | lysis activity, % at 15 µM | hit rate 0.2% among 360,000;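 active = mean lysis activity across replicates of at least 80%, whatever share of replicates individually reach that level; inactive = mean lysis activity below 80%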
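Material: C. neoformans cells; Schedule: 4 h static compound exposure, 37 °C, read 1 h post-reagent; Measured by: adenylate kinase release luminescence; Read-out: signal increase indicating cell lysis; Controls: Clomiphene as positive lysis control.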
DENV2 CPE rescue: protects cells from dengue virus 2 cytopathic effect. hit rate 1.7% among 350,000. DENV2-infected cells, cytopathic effect rescue, plate reader. CPE inhibition, % at 9.99 µM. AID 651640; in the data active = CPE inhibition above about 20%, passing the limit was not always enough; inconclusive = no clear call, values can overlap the other calls; tested in BHK-21 cells
E-sel inducer: induces E-selectin expression in human endothelial cells; activation, % at 7.58 µM; hit rate 0.37% among 260,000; HUVEC E-selectin immunofluorescence imaging; normalized: neutral wells 0, TNF-alpha wells 100; AID 686992; P16581;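 active = mean E-selectin-positive cell signal at least 10% of the positive control, reached in at least 60% of replicates, without over 20% cell loss; inconclusive = no rule given, readout overlaps actives, possibly toxicity-flagged; inactive = the rest, including those meeting only one limit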
Target sequence (P16581 whole entry, looked up): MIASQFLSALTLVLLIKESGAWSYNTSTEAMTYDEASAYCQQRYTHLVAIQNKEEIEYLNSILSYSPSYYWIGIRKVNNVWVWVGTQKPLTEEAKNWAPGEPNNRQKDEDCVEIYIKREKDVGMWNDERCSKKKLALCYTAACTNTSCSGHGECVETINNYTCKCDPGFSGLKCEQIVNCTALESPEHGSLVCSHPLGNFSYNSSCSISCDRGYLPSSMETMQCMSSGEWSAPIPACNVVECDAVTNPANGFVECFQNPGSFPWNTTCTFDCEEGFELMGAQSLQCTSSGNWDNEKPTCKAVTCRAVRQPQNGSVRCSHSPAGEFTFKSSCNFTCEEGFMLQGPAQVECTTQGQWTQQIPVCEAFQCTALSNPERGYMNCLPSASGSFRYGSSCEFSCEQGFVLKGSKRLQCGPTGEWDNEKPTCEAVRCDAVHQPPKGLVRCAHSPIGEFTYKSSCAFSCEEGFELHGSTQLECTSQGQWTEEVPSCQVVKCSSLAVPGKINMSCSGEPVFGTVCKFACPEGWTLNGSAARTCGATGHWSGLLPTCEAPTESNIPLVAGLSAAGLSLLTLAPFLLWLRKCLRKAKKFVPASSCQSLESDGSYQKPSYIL
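assay system = HUVEC, human umbilical vein endothelial cells | input = 3,000 HUVEC seeded per well | medium = EGM-2 growth medium on 0.1% gelatin-coated wells | dosing = one compound dose added by pin transfer | signal = immunofluorescence imaging | read-out basis = % PE-positive cells | control set = TNF-alpha, DMSO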
Numbers stand for hits; ! = repeats disagree.

`CN(C)c1ccc(P(=O)(OCc2ccccc2)C(O)c2ccccc2)cc1` (centres undefined) gave rRNA inh HTS -20.1 and DENV2 CPE rescue inactive.
For O=C(c1ccc([N+](=O)[O-])cc1)N(Cc1ccccc1)Cc1ccccc1 the results were miR122 inh inactive, rRNA inh HTS -26, Cneo AK release inactive, DENV2 CPE rescue inactive and E-sel inducer inactive.
`O=C(CCNC(=O)c1ccco1)NCCc1ccc(Cl)cc1` gave miR122 inh inactive, rRNA inh HTS inactive, Cneo AK release inactive, DENV2 CPE rescue inactive and E-sel inducer inactive.
CN1[C@@H]2c3ccc(-c4ccncc4)c(=O)n3C[C@H]1[C@H](CO)[C@H]2C(=O)NCCc1ccccc1 was read as miR122 inh inactive, rRNA inh HTS inactive, Cneo AK release inactive, DENV2 CPE rescue inactive and E-sel inducer inactive.
Screening CN1CCN(C(=O)C[C@H]2CC[C@@H]3[C@H](COC[C@H](O)CN3Cc3cccc(Cl)c3)O2)CC1 returned miR122 inh inactive, rRNA inh HTS inactive, Cneo AK release inactive, DENV2 CPE rescue inactive and E-sel inducer inactive.
Screening CCc1ccccc1NS(=O)(=O)c1ccc(OC)c2ncccc12 returned miR122 inh inactive, rRNA inh HTS inactive, Cneo AK release inactive, DENV2 CPE rescue inactive and E-sel inducer inactive.
For NC(=O)c1cc(C(=O)c2ccc(Cl)cc2)c[nH]1 the results were rRNA inh HTS -23.5 and DENV2 CPE rescue inactive.
`O=C(NCc1ccccc1)c1ncn(Cc2ccccc2)c1C(=O)NCc1ccccc1` gave miR122 inh inactive, rRNA inh HTS inactive, Cneo AK release inactive and E-sel inducer inactive.
For CCOc1cc(S(=O)(=O)NC2CCCC2)ccc1Cl the results were miR122 inh inactive and Cneo AK release inactive.
`O=C(/C=C/c1ccc(O)cc1)c1ccc(NC2=C(N3CCCCC3)C(=O)c3ccccc3C2=O)cc1` gave miR122 inh inactive, rRNA inh HTS -37, Cneo AK release inactive and DENV2 CPE rescue inconclusive.
For C[C@@H]1CN([C@H](C)CO)C(=O)Cc2cc(NC(=O)Nc3cccc4ccccc34)ccc2O[C@@H]1CN(C)Cc1ccc(C(=O)Nc2ccccc2N)cc1 the results were rRNA inh HTS inactive, DENV2 CPE rescue inactive and E-sel inducer inactive.
`Cc1ccc(-c2cnc3c(c2)C(=O)N([C@@H](C)CO)C[C@H](C)[C@@H](CN(C)C(=O)Cc2ccccc2)O3)cc1` gave miR122 inh inactive, rRNA inh HTS inactive, Cneo AK release inactive, DENV2 CPE rescue inactive and E-sel inducer inactive.
O=C(C1=C[C@H](c2ccc3c(c2)OCO3)C[C@H](OCCCCO)O1)N1CCN(Cc2ccc3c(c2)OCO3)CC1 was read as miR122 inh inactive, rRNA inh HTS inactive, Cneo AK release inactive, DENV2 CPE rescue 44.1 and E-sel inducer inactive.
`NC(=O)c1ccc(-n2nnnc2SCC(=O)c2ccc(O)c(O)c2)cc1` gave miR122 inh 129, rRNA inh HTS inactive, DENV2 CPE rescue inactive and E-sel inducer inactive.
For COc1ccccc1CNC(=S)NCc1ccc(Cl)cc1 the results were rRNA inh HTS inactive, Cneo AK release 137, DENV2 CPE rescue inactive and E-sel inducer inactive.
Cc1noc(C)c1S(=O)(=O)Nc1ccc2c(c1)CC(=O)N([C@@H](C)CO)C[C@H](C)[C@H](CN(C)C(=O)NC(C)C)O2 was read as miR122 inh inactive, rRNA inh HTS inactive, Cneo AK release inactive, DENV2 CPE rescue inactive and E-sel inducer inactive.
Screening O=C(O)c1cccc(S(=O)(=O)N(Cc2ccccc2)c2ccccc2)c1 returned rRNA inh HTS inactive and DENV2 CPE rescue inconclusive.
For CC(C)CNC(=O)C1(N2C(=O)c3ccccc3C2=O)CCCC1 the results were miR122 inh inactive and Cneo AK release inactive.
COc1ccc(/C=C/C(=O)NCCOc2ccccc2OC)cc1 was read as E-sel inducer inactive.
For COc1ccccc1/C=C/C(=O)/C=C/c1ccccc1O the results were miR122 inh 126.3, rRNA inh HTS inactive, Cneo AK release inactive, DENV2 CPE rescue inactive and E-sel inducer inactive.
`O=C(c1ccc(Cl)cc1)N1CCc2c([nH]c3ccccc23)C1C(F)(F)F` (centres undefined) gave miR122 inh inactive, rRNA inh HTS -21, Cneo AK release inactive and DENV2 CPE rescue 26.
`c1ccc(CSc2nc3ccccc3[nH]2)cc1` gave miR122 inh inactive, rRNA inh HTS -22, Cneo AK release inactive, DENV2 CPE rescue inactive and E-sel inducer inactive.
`C[C@H](CO)N1C[C@H](C)[C@H](CN(C)C(=O)Nc2ccc(F)cc2)Oc2ccc(NC(=O)CCC(F)(F)F)cc2CC1=O` gave miR122 inh inactive, rRNA inh HTS inactive, Cneo AK release inactive, DENV2 CPE rescue 25 and E-sel inducer inactive.
For COc1ccc(NC(=O)N(C)C[C@@H]2Oc3ccc(NC(=O)C4CC4)cc3C(=O)N([C@@H](C)CO)C[C@H]2C)cc1 the results were miR122 inh inactive, rRNA inh HTS inactive, Cneo AK release inactive, DENV2 CPE rescue inactive and E-sel inducer inactive.
Screening Cc1cc(OCCCC(=O)Nc2cccc(-n3cnnn3)c2)ccc1Cl returned miR122 inh inactive, rRNA inh HTS -34.0, Cneo AK release inactive and DENV2 CPE rescue inactive.
`CCCNC(=O)Nc1ccc2c(c1)C(=O)N(C)[C@@H]1CC[C@@H](CC(=O)NCc3ccccc3)O[C@@H]1CO2` gave miR122 inh inactive, rRNA inh HTS inactive, Cneo AK release inactive, DENV2 CPE rescue 56 and E-sel inducer inactive.
For COc1cccc(CNC(=O)c2cc3c(c(-c4cccc(-c5cccc(C#N)c5)c4)n2)[C@H](CCO)N(S(=O)C(C)(C)C)C3)c1 (some centres undefined) the results were miR122 inh inactive, rRNA inh HTS inactive, Cneo AK release inactive, DENV2 CPE rescue inactive and E-sel inducer 49.
Screening CC(C)NC(=S)N1CCn2c(nc3ccccc32)C1 returned miR122 inh 116, rRNA inh HTS inactive, Cneo AK release inactive, DENV2 CPE rescue inconclusive and E-sel inducer inactive.
Screening COc1ccc(NC(=O)N(C)C[C@@H]2OCCCC[C@H](C)Oc3ccc(NC(=O)Nc4ccc(F)cc4)cc3C(=O)N([C@@H](C)CO)C[C@@H]2C)cc1 returned miR122 inh inactive, rRNA inh HTS inactive, Cneo AK release inactive, DENV2 CPE rescue inactive and E-sel inducer inactive.
For OC[C@H]1Nc2ccc(-c3cccc(F)c3)cc2[C@@H]2[C@H]1CCN2Cc1ccc(F)cc1 the results were miR122 inh inactive, rRNA inh HTS inactive, Cneo AK release inactive, DENV2 CPE rescue 47.6 and E-sel inducer inactive.
`C[C@H]1CN([C@@H](C)CO)S(=O)(=O)c2ccc(Br)cc2O[C@H]1CN(C)C(=O)CN(C)C` gave miR122 inh inactive, rRNA inh HTS inactive, Cneo AK release inactive, DENV2 CPE rescue 38! and E-sel inducer inactive.
CCCN1[C@@H]2c3ccc(-c4ccccc4)c(=O)n3C[C@@H]2[C@@H](CO)[C@@H]1C(=O)OC was read as miR122 inh inactive, rRNA inh HTS inactive, Cneo AK release inactive, DENV2 CPE rescue inactive and E-sel inducer inactive.

Bioassay records from PubChem BioAssay.
